Test results: ChEMBL document CHEMBL4043101, “Potent haloperidol derivatives covalently binding to the dopamine D2 receptor” (Bioorg Med Chem, 2017)
pKi: −log10 of the molar value.

Assays:
D(2) dopamine receptor [1] = biological target: T1, D(2) dopamine receptor (Homo sapiens, UniProt P14416); assay: Displacement of [3H]spiperone from human D2long receptor expressed in CHO cell membranes by radioligand binding assay
D(2) dopamine receptor [2] = biological target: T1, D(2) dopamine receptor; assay: Displacement of [3H]spiperone from human D2short receptor expressed in CHO cell membranes by radioligand binding assay
[3] = Displacement of [3H]spiperone from human D2short receptor L2.64C mutant expressed in HEK293T cell membranes by radioligand binding assay; details: hek-293t
In short: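 Membranes from HEK 293T cells transiently transfected with the mutant receptor in pcDNA3.1 were used for competition binding against [3H]spiperone (81 Ci/mmol), final 0.15-0.30 nM. Nonspecific binding was defined with 10 µM haloperidol. Protein was measured by Lowry with a BSA standard. IC50 came from a sigmoid nonlinear fit and was converted to Ki by Cheng-Prusoff.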

D(3) dopamine receptor = D(3) dopamine receptor (Homo sapiens, UniProt P35462); assay: Displacement of [3H]spiperone from human D3 receptor expressed in CHO cell membranes by radioligand binding assay
Sequence of D(3) dopamine receptor (P35462 whole entry): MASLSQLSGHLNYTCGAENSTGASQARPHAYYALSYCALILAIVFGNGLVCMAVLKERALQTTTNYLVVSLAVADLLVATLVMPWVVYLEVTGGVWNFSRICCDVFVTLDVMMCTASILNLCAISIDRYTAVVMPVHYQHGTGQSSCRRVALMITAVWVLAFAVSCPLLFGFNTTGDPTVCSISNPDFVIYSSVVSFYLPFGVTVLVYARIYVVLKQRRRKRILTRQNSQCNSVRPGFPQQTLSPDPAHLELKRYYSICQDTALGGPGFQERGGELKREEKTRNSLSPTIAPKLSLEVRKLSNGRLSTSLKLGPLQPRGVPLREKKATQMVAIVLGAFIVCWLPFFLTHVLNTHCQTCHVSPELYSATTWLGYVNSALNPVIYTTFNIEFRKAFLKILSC

[4] = Displacement of [3H]spiperone from human dopamine D4.4 receptor expressed in CHO cell membranes by radioligand binding assay
In short: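 Competition binding used membranes from CHO cells stably expressing human D4.4R, at 4-10 µg protein/tube, with [3H]spiperone final 0.15-0.30 nM (KD 0.14-0.25 nM, Bmax 1000-1700 […]). Nonspecific binding was defined with 10 µM haloperidol. Ki was obtained by sigmoid fit to IC50 and then Cheng-Prusoff. Each Ki is the mean of two independent experiments, each run in triplicate.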

Homo sapiens [5] = species: Homo sapiens; assay: Selectivity index, ratio of Ki for human D3 receptor expressed in CHO cell membranes to Ki for human D2short receptor expressed in CHO cell membranes; format: cell-based
In short: (§1)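 Ratios of Ki values from [3H]spiperone competition binding on CHO membranes stably expressing human D2short, D3 or D4.4 receptors. The D3 and D4 Ki values are each divided by the D2short Ki.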

Homo sapiens [6] = species: Homo sapiens; assay: Selectivity index, ratio of Ki for human dopamine D4.4 receptor expressed in CHO cell membranes to Ki for human D2short receptor expressed in CHO cell membranes; format: cell-based; in short: as §1
Homo sapiens [7] = species: Homo sapiens; assay: Selectivity index, ratio of Ki for human D2short receptor expressed in CHO cell membranes to Ki for human D2short receptor L2.64C mutant expressed in HEK293T cell membranes; format: cell-based
In short: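 Ratio of the D2short Ki from CHO membranes to the Ki measured at the transiently expressed L2.64C mutant in HEK 293T membranes. Both Ki values come from [3H]spiperone competition binding with Cheng-Prusoff conversion.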

[8] = system: D(2) dopamine receptor (Homo sapiens), P14416 [L94C]; assay: Irreversible inhibition of [3H]spiperone binding to human D2short receptor L2.64C mutant expressed in HEK293T cell membranes incubated for 120 mins followed by compound wash out by radioligand depletion assay; details: HEK-293T
Sequence of D(2) dopamine receptor (Homo sapiens), P14416 [L94C] (P14416 whole entry L94C): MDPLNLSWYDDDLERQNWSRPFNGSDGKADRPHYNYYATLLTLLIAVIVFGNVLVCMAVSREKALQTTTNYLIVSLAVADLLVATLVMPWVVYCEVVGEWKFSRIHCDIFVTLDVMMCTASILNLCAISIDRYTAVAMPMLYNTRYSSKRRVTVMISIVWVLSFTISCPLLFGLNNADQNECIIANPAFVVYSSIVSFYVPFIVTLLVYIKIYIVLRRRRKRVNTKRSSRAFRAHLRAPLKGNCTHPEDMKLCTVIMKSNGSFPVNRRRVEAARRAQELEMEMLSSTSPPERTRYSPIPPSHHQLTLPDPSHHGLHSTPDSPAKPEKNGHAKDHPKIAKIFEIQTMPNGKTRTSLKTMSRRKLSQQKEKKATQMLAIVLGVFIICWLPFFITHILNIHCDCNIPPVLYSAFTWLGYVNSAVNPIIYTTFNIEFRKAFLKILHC
In short: (§2)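 For screening, membranes from HEK 293T cells expressing the D2short L2.64C mutant (50 µg/mL protein) were preincubated with compound for 120 min at 37 °C in pH 7.4 Tris buffer. The reference, haloperidol, was used at 20 nM. Membranes were centrifuged and washed four times for 30 min each. Residual specific [3H]spiperone binding was normalized to nonspecific 0% and total 100%. Values are the mean of 2-4 experiments, each in quadruplicate, ±SD.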

[9] = system: D(2) dopamine receptor (Homo sapiens), P14416 [L94C]; assay: Irreversible inhibition of [3H]spiperone binding to human D2short receptor L2.64C mutant expressed in HEK293T cell membranes at 5 uM incubated for 120 mins followed by compound wash out by radioligand depletion assay; details: HEK-293T; in short: as §2
[10] = system: D(2) dopamine receptor (Homo sapiens), P14416 [L94C]; assay: Irreversible inhibition of [3H]spiperone binding to human D2short receptor L2.64C mutant expressed in HEK293T cell membranes at 20 uM incubated for 120 mins followed by compound wash out by radioligand depletion assay; details: HEK-293T; in short: as §2
[11] = system: D(2) dopamine receptor (Homo sapiens), P14416 [L94C]; assay: Irreversible inhibition of [3H]spiperone binding to human D2short receptor L2.64C mutant expressed in HEK293T cell membranes assessed as remaining [3H]spiperone binding at 5 and 20 uM incubated for 120 mins followed by compound wash out by radioligand depletion assay; details: HEK-293T; in short: as §2
[12] = system: D(2) dopamine receptor (Homo sapiens), P14416 [L94C]; assay: Irreversible inhibition of [3H]spiperone binding to human D2short receptor L2.64C mutant expressed in HEK293T cell membranes assessed as covalent binding at 5 and 20 uM incubated for 120 mins followed by compound wash out by radioligand depletion assay; design: scale not given: the % may be the effect or the level left; details: HEK-293T; in short: as §2
HEK-293T [13] = assay: Inhibition of [3H]spiperone binding to human D2short receptor L2.64C mutant expressed in HEK293T cell membranes at 2 and 5 uM incubated for 30 mins by radioligand depletion assay
HEK-293T [14] = assay: Inhibition of [3H]spiperone binding to human D2short receptor L2.64C mutant expressed in HEK293T cell membranes at 2 and 5 uM incubated for 240 mins by radioligand depletion assay
[15] = system: D(2) dopamine receptor (Homo sapiens), P14416 [L94C]; assay: Irreversible inhibition of [3H]spiperone binding to human D2short receptor L2.64C mutant expressed in HEK293T cell membranes at 1 uM incubated for 120 mins followed by compound wash out by radioligand depletion assay; details: HEK-293T; in short: as §2
[16] = system: D(2) dopamine receptor (Homo sapiens), P14416 [L94C]; assay: Irreversible inhibition of [3H]spiperone binding to human D2short receptor L2.64C mutant expressed in HEK293T cell membranes at 10 uM incubated for 120 mins followed by compound wash out by radioligand depletion assay; details: HEK-293T; in short: as §2
HEK-293T [17] = assay: Inhibition of [3H]spiperone binding to human D2short receptor L2.64C mutant expressed in HEK293T cell membranes at 2 and 5 uM incubated for 120 mins by radioligand depletion assay
HEK-293T [18] = assay: Inhibition of [3H]spiperone binding to human D2short receptor L2.64C mutant expressed in HEK293T cell membranes at 1 and 5 uM incubated for 30 mins by radioligand depletion assay
In short: (§3)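 For kinetics, mutant receptor membranes from HEK 293T cells (50 µg/mL protein) were preincubated with compound at two concentrations for 15 to 240 min, at 37 °C, pH 7.4. The buffer was Tris/EDTA/MgCl2/bacitracin/trypsin inhibitor. Incubation was stopped by centrifugation, then membranes were washed four times (30 min resuspension each). Remaining specific [3H]spiperone binding was then measured, with 10 µM haloperidol defining nonspecific binding. Data were normalized to nonspecific 0% and total 100%.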

HEK-293T [19] = assay: Inhibition of [3H]spiperone binding to human D2short receptor L2.64C mutant expressed in HEK293T cell membranes at 1 and 5 uM incubated for 240 mins by radioligand depletion assay; details: in the assay text read “120 mins” for “240 mins”; in short: as §3

T1 sequence (P14416 whole entry): as the sequence (P14416 whole entry L94C) above, with C94L counted along it

Compound | pKi (D(2) dopamine receptor [1]) | pKi (D(2) dopamine receptor [2]) | pKi (D(3) dopamine receptor) | inhibition [8] | inhibition [9] [%] | inhibition [10] [%] | Activity [11] [%] | Activity [12] [%] | inhibition [15] [%] | inhibition [16] [%] | pKi [3] | pKi [4] | Ratio Ki (Homo sapiens [5]) | Ratio Ki (Homo sapiens [6]) | Ratio Ki (Homo sapiens [7]) | inhibition (HEK-293T [13]) [%] | inhibition (HEK-293T [14]) [%] | inhibition (HEK-293T [17]) [%] | inhibition (HEK-293T [18]) [%] | inhibition (HEK-293T [19]) [%]
O=C(CCCN1CCC(O)(c2ccc(Cl)cc2)CC1)c1ccc(F)cc1 [HALOPERIDOL] |  |  |  |  |  |  |  |  |  |  |  | 8.14 |  |  |  |  |  |  |  | 
O=C(NCCN1CCC(O)(c2ccc(Cl)cc2)CC1)NCCN1C(=O)C=CC1=O | 5.66 | 5.82 | 6.16 | Dose-dependent effect | 60 to 85 | 70 to 95 | 5 | > 90 |  |  | 6.07 | < 4.30 | 0.46 | > 33 | 1.7 | 70 to 85 |  | > 90 |  | 
COc1cc(CCN2CCC(O)(c3ccc(Cl)cc3)CC2)ccc1OCCSSCCN | 5.82 | 5.82 | 6.41 | Dose-dependent effect | 60 to 85 | 70 to 95 |  |  |  |  | 6.26 | 5.96 | 0.26 | 0.73 | 2.7 | 72 | 82 |  |  | 

Now from value to compound, other results behind:

pKi (D(2) dopamine receptor [1]) | pKi (D(2) dopamine receptor [2]) | pKi (D(3) dopamine receptor) | inhibition [8] | inhibition [9] [%] | inhibition [10] [%] | Activity [11] [%] | Activity [12] [%] | inhibition [15] [%] | inhibition [16] [%] | Compound | pKi [3] | pKi [4] | Ratio Ki (Homo sapiens [5]) | Ratio Ki (Homo sapiens [6]) | Ratio Ki (Homo sapiens [7]) | inhibition (HEK-293T [13]) [%] | inhibition (HEK-293T [14]) [%] | inhibition (HEK-293T [17]) [%] | inhibition (HEK-293T [18]) [%] | inhibition (HEK-293T [19]) [%]
6.00 | 6.03 | 6.22 | Dose-dependent effect | 60 to 85 | 70 to 95 | 10 | > 90 |  |  | COc1cc(CCN2CCC(O)(c3ccc(Cl)cc3)CC2)ccc1OCCCSSCCN | 6.07 | 5.82 | 0.63 | 1.6 | 1.1 | 87 | 85 |  |  | 
6.62 | 7.14 | 6.85 | Dose-dependent effect |  |  |  |  | 20 | < 70 | O=C(CCCN1CCC(O)(c2ccc(Cl)cc2)CC1)c1ccc(OCCSSCCO)cc1 | 6.48 | 6.01 | 1.9 | 13 | 0.22 |  |  |  |  | 
6.59 | 6.85 | 6.68 | Dose-dependent effect | 70 to 95 |  |  |  | 60 to 85 |  | [N-]=[N+]=NCCSSCCn1cc(C(=O)CCCN2CCC(O)(c3ccc(Cl)cc3)CC2)nn1 | 6.49 | 5.49 | 1.5 | 23 | 0.44 |  |  |  | 80 | 86
